ChEMBL document CHEMBL4689842, “EUbOPEN Chemogenomics Library wave 1” (2021)

Legend:
Format in all cases: toxicity, cell-based
U2OS [1] = test: Multiplex assay against U2OS; settings: human
In short: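 Cells stained live at seeding with Hoechst33342, BioTracker Green Microtubule Cytoskeleton Dye, MitoTracker Red and Annexin V Alexa Fluor 680 were imaged on a CQ1 microscope at 37°C and 5% CO2 after compound addition. Their classification by CellPathfinder machine-learning gating ran from Hoechst high-intensity objects versus normal cells, to healthy, pyknosed or fragmented nuclei among normal cells, to mitotic or apoptotic among pyknosed cells. Tubulin, mitochondrial-mass and membrane-permeability phenotypes are per cents of healthy-nucleus cells.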

HEK-293T = test: Incucyte cell viability with HEK293T; settings: human, 10 µM, compound concentration 10 uM; further: filed as whole numbers so only -1 and 0 and 1 occur
U2OS [2] = test: Incucyte cell viability with U2OS; settings: human, 10 µM, compound concentration 10 uM; further: filed as whole numbers so only -1 and 0 and 1 occur
[3] = 12 h, 1 µM, compound concentration 1 uM, replicate 1
[4] = 12 h, 1 µM, compound concentration 1 uM, replicate 2
[5] = 12 h, 10 µM, compound concentration 10 uM, replicate 1
[6] = 12 h, 10 µM, compound concentration 10 uM, replicate 2
[7] = 24 h, 1 µM, compound concentration 1 uM, replicate 1
[8] = 24 h, 1 µM, compound concentration 1 uM, replicate 2
[9] = 24 h, 10 µM, compound concentration 10 uM, replicate 1
[10] = 24 h, 10 µM, compound concentration 10 uM, replicate 2
[11] = 48 h, 1 µM, compound concentration 1 uM, replicate 1
[12] = 48 h, 1 µM, compound concentration 1 uM, replicate 2
[13] = 48 h, 10 µM, compound concentration 10 uM, replicate 1
[14] = 48 h, 10 µM, compound concentration 10 uM, replicate 2
[15] = 0 h, replicate number 1, timepoint 0 hours
[16] = 24 h, replicate number 1, timepoint 24 hours

SMILES: Cc1ccc(S(=O)(=O)NC2c3ccccc3Oc3ccccc32)cc1
- Population Apoptotic (%) (U2OS [1]; [3]): 47%
- Population Fragmented Nuclei (%) (U2OS [1]; [3]): 11%
- Population Healthy Nuclei (%) (U2OS [1]; [3]): 77%
- Population Hoechst High Intensity Objects (%) (U2OS [1]; [3]): 5%
- Population Membrane Permeable-Phenotype (%) (U2OS [1]; [3]): 6%
- Population Mitochondria Different-Phenotype (%) (U2OS [1]; [3]): 5%
- Population Mitotic Cells (%) (U2OS [1]; [3]): 52%
- Population Normal (%) (U2OS [1]; [3]): 94%
- Population Pyknosed Nuclei (%) (U2OS [1]; [3]): 10%
- Population Tubulin-Different-Phenotype (%) (U2OS [1]; [3]): 5%
- Total Cell Count (U2OS [1]; [3]): 216
- Population Apoptotic (%) (U2OS [1]; [4]): 0%
- Population Fragmented Nuclei (%) (U2OS [1]; [4]): 10%
- Population Healthy Nuclei (%) (U2OS [1]; [4]): 76%
- Population Hoechst High Intensity Objects (%) (U2OS [1]; [4]): 4%
- Population Membrane Permeable-Phenotype (%) (U2OS [1]; [4]): 0%
- Population Mitochondria Different-Phenotype (%) (U2OS [1]; [4]): 16%
- Population Mitotic Cells (%) (U2OS [1]; [4]): 100%
- Population Normal (%) (U2OS [1]; [4]): 95%
- Population Pyknosed Nuclei (%) (U2OS [1]; [4]): 12%
- Population Tubulin-Different-Phenotype (%) (U2OS [1]; [4]): 2%
- Total Cell Count (U2OS [1]; [4]): 49
- Population Apoptotic (%) (U2OS [1]; [5]): 71%
- Population Fragmented Nuclei (%) (U2OS [1]; [5]): 84%
- Population Healthy Nuclei (%) (U2OS [1]; [5]): 12%
- Population Hoechst High Intensity Objects (%) (U2OS [1]; [5]): 7%
- Population Membrane Permeable-Phenotype (%) (U2OS [1]; [5]): 71%
- Population Mitochondria Different-Phenotype (%) (U2OS [1]; [5]): 28%
- Population Mitotic Cells (%) (U2OS [1]; [5]): 28%
- Population Normal (%) (U2OS [1]; [5]): 92%
- Population Pyknosed Nuclei (%) (U2OS [1]; [5]): 2%
- Population Tubulin-Different-Phenotype (%) (U2OS [1]; [5]): 68%
- Total Cell Count (U2OS [1]; [5]): 507
- Population Apoptotic (%) (U2OS [1]; [6]): 95%
- Population Fragmented Nuclei (%) (U2OS [1]; [6]): 42%
- Population Healthy Nuclei (%) (U2OS [1]; [6]): 34%
- Population Hoechst High Intensity Objects (%) (U2OS [1]; [6]): 6%
- Population Membrane Permeable-Phenotype (%) (U2OS [1]; [6]): 44%
- Population Mitochondria Different-Phenotype (%) (U2OS [1]; [6]): 0%
- Population Mitotic Cells (%) (U2OS [1]; [6]): 4%
- Population Normal (%) (U2OS [1]; [6]): 93%
- Population Pyknosed Nuclei (%) (U2OS [1]; [6]): 23%
- Population Tubulin-Different-Phenotype (%) (U2OS [1]; [6]): 50%
- Total Cell Count (U2OS [1]; [6]): 106
- Population Apoptotic (%) (U2OS [1]; [7]): 59%
- Population Fragmented Nuclei (%) (U2OS [1]; [7]): 57%
- Population Healthy Nuclei (%) (U2OS [1]; [7]): 25%
- Population Hoechst High Intensity Objects (%) (U2OS [1]; [7]): 0%
- Population Membrane Permeable-Phenotype (%) (U2OS [1]; [7]): 11%
- Population Mitochondria Different-Phenotype (%) (U2OS [1]; [7]): 17%
- Population Mitotic Cells (%) (U2OS [1]; [7]): 40%
- Population Normal (%) (U2OS [1]; [7]): 100%
- Population Pyknosed Nuclei (%) (U2OS [1]; [7]): 16%
- Population Tubulin-Different-Phenotype (%) (U2OS [1]; [7]): 5%
- Total Cell Count (U2OS [1]; [7]): 132
- Population Apoptotic (%) (U2OS [1]; [8]): 25%
- Population Fragmented Nuclei (%) (U2OS [1]; [8]): 5%
- Population Healthy Nuclei (%) (U2OS [1]; [8]): 88%
- Population Hoechst High Intensity Objects (%) (U2OS [1]; [8]): 7%
- Population Membrane Permeable-Phenotype (%) (U2OS [1]; [8]): 7%
- Population Mitochondria Different-Phenotype (%) (U2OS [1]; [8]): 15%
- Population Mitotic Cells (%) (U2OS [1]; [8]): 75%
- Population Normal (%) (U2OS [1]; [8]): 92%
- Population Pyknosed Nuclei (%) (U2OS [1]; [8]): 6%
- Population Tubulin-Different-Phenotype (%) (U2OS [1]; [8]): 13%
- Total Cell Count (U2OS [1]; [8]): 65
- Population Apoptotic (%) (U2OS [1]; [9]): 71%
- Population Fragmented Nuclei (%) (U2OS [1]; [9]): 69%
- Population Healthy Nuclei (%) (U2OS [1]; [9]): 27%
- Population Hoechst High Intensity Objects (%) (U2OS [1]; [9]): 6%
- Population Membrane Permeable-Phenotype (%) (U2OS [1]; [9]): 34%
- Population Mitochondria Different-Phenotype (%) (U2OS [1]; [9]): 18%
- Population Mitotic Cells (%) (U2OS [1]; [9]): 28%
- Population Normal (%) (U2OS [1]; [9]): 93%
- Population Pyknosed Nuclei (%) (U2OS [1]; [9]): 2%
- Population Tubulin-Different-Phenotype (%) (U2OS [1]; [9]): 19%
- Total Cell Count (U2OS [1]; [9]): 321
- Population Apoptotic (%) (U2OS [1]; [10]): 100%
- Population Fragmented Nuclei (%) (U2OS [1]; [10]): 10%
- Population Healthy Nuclei (%) (U2OS [1]; [10]): 68%
- Population Hoechst High Intensity Objects (%) (U2OS [1]; [10]): 4%
- Population Membrane Permeable-Phenotype (%) (U2OS [1]; [10]): 20%
- Population Mitochondria Different-Phenotype (%) (U2OS [1]; [10]): 14%
- Population Mitotic Cells (%) (U2OS [1]; [10]): 0%
- Population Normal (%) (U2OS [1]; [10]): 95%
- Population Pyknosed Nuclei (%) (U2OS [1]; [10]): 21%
- Population Tubulin-Different-Phenotype (%) (U2OS [1]; [10]): 43%
- Total Cell Count (U2OS [1]; [10]): 84
- Population Apoptotic (%) (U2OS [1]; [11]): 50%
- Population Fragmented Nuclei (%) (U2OS [1]; [11]): 8%
- Population Healthy Nuclei (%) (U2OS [1]; [11]): 85%
- Population Membrane Permeable-Phenotype (%) (U2OS [1]; [11]): 0%
- Population Mitochondria Different-Phenotype (%) (U2OS [1]; [11]): 7%
- Population Mitotic Cells (%) (U2OS [1]; [11]): 50%
- Population Pyknosed Nuclei (%) (U2OS [1]; [11]): 6%
- Population Tubulin-Different-Phenotype (%) (U2OS [1]; [11]): 3%
- Total Cell Count (U2OS [1]; [11]): 429
- Population Apoptotic (%) (U2OS [1]; [12]): 25%
- Population Fragmented Nuclei (%) (U2OS [1]; [12]): 5%
- Population Healthy Nuclei (%) (U2OS [1]; [12]): 90%
- Population Hoechst High Intensity Objects (%) (U2OS [1]; [12]): 2%
- Population Membrane Permeable-Phenotype (%) (U2OS [1]; [12]): 10%
- Population Mitochondria Different-Phenotype (%) (U2OS [1]; [12]): 18%
- Population Mitotic Cells (%) (U2OS [1]; [12]): 75%
- Population Normal (%) (U2OS [1]; [12]): 97%
- Population Pyknosed Nuclei (%) (U2OS [1]; [12]): 4%
- Population Tubulin-Different-Phenotype (%) (U2OS [1]; [12]): 10%
- Total Cell Count (U2OS [1]; [12]): 93
- Population Apoptotic (%) (U2OS [1]; [13]): 44%
- Population Fragmented Nuclei (%) (U2OS [1]; [13]): 11%
- Population Healthy Nuclei (%) (U2OS [1]; [13]): 82%
- Population Hoechst High Intensity Objects (%) (U2OS [1]; [13]): 3%
- Population Membrane Permeable-Phenotype (%) (U2OS [1]; [13]): 3%
- Population Mitochondria Different-Phenotype (%) (U2OS [1]; [13]): 12%
- Population Mitotic Cells (%) (U2OS [1]; [13]): 55%
- Population Normal (%) (U2OS [1]; [13]): 96%
- Population Pyknosed Nuclei (%) (U2OS [1]; [13]): 6%
- Population Tubulin-Different-Phenotype (%) (U2OS [1]; [13]): 12%
- Total Cell Count (U2OS [1]; [13]): 155
- Population Apoptotic (%) (U2OS [1]; [14]): 75%
- Population Fragmented Nuclei (%) (U2OS [1]; [14]): 7%
- Population Healthy Nuclei (%) (U2OS [1]; [14]): 84%
- Population Hoechst High Intensity Objects (%) (U2OS [1]; [14]): 4%
- Population Membrane Permeable-Phenotype (%) (U2OS [1]; [14]): 17%
- Population Mitochondria Different-Phenotype (%) (U2OS [1]; [14]): 14%
- Population Mitotic Cells (%) (U2OS [1]; [14]): 25%
- Population Normal (%) (U2OS [1]; [14]): 95%
- Population Pyknosed Nuclei (%) (U2OS [1]; [14]): 7%
- Population Tubulin-Different-Phenotype (%) (U2OS [1]; [14]): 37%
- Total Cell Count (U2OS [1]; [14]): 109
- Growth Rate (HEK-293T; [15]): 0
- Growth Rate (HEK-293T; 12 h, replicate number 1, timepoint 12 hours): 1
- Growth Rate (HEK-293T; 18 h, replicate number 1, timepoint 18 hours): 1
- Growth Rate (HEK-293T; [16]): 0
- Growth Rate (U2OS [2]; [15]): 0
- Growth Rate (U2OS [2]; 18 h, replicate number 2, timepoint 18 hours): 1
- Growth Rate (U2OS [2]; [16]): 1
- Growth Rate (U2OS [2]; 24 h, replicate number 2, timepoint 24 hours): 0
